From ChEMBL document CHEMBL4052629, “Scutellarin derivatives as apoptosis inducers: Design, synthesis and biological evaluation” (Eur J Med Chem, 2017)
Active and inactive are the calls of the source. No cut-off for these calls is given here.

Tests used:
[1] = Induction of apoptosis in human LO2 cells assessed as viable cells at 1.2 uM after 72 hrs by Annexin V-FITC/7-AAD or propidium iodide staining-based flow cytometric analysis (reference value: 94.26%); assay type: cell-based, L02; details: read-out: Activity
[2] = test system: L02; experiment: Induction of apoptosis in human LO2 cells assessed as early apoptotic cells at 1.2 uM after 72 hrs by Annexin V-FITC/7-AAD or propidium iodide staining-based flow cytometric analysis (reference value: 3.65%); assay type: cell-based; details: l02, 72 h
[3] = test system: HepG2; experiment: Induction of apoptosis in human HepG2 cells assessed as early apoptotic cells at 0.3 uM after 72 hrs by Annexin V-APC/7-AAD or propidium iodide staining-based flow cytometric analysis (reference value: 1.87%); assay type: functional
[4] = test system: HepG2; experiment: Induction of apoptosis in human HepG2 cells assessed as reduction in adherent cells at 0.3 to 0.6 uM after 48 hrs by Hoechst 33258 staining-based fluorescent microscopic analysis; assay type: functional, cell-based
In short: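 HepG2 cells on sterile cover slips in 6-well plates exposed to 0, 0.3, 0.6 or 1.2 μM, or vehicle, for 48 h. Fixed in 4% paraformaldehyde for 10 min, PBS-washed, stained with Hoechst 33258 for 5 min. Nuclear morphology and adherent cell number viewed at 350 nm excitation / 460 nm emission. Non-treated cells served as control.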

[5] = test system: HepG2; experiment: Cell cycle arrest in human HepG2 cells assessed as accumulation at S phase at 0.6 uM after 72 hrs by propidium iodide staining-based flow cytometric analysis (reference value: 44.6%); assay type: functional
In short: (§1)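 Concentrations used were 0, 0.3, 0.6 and 1.2 μM in HepG2 and 0, 0.16, 0.31 and 1.25 μM in PC-3, with untreated cells as control, for 72 h. Cells were trypsinized, washed in PBS, fixed in cold ethanol at 4 °C overnight, then incubated 30 min in PBS containing RNase A and propidium iodide. DNA content was read by flow cytometry to give phase distribution.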

[6] = test system: HepG2; experiment: Induction of apoptosis in human HepG2 cells assessed as viable cells at 0.3 uM after 72 hrs by Annexin V-APC/7-AAD or propidium iodide staining-based flow cytometric analysis (reference value: 90.08%); assay type: functional; details: HepG2, 72 h, read-out: Activity
[7] = test system: HepG2; experiment: Induction of apoptosis in human HepG2 cells assessed as reduction in HO-1 expression levels at 2 uM after 24 hrs by membrane-based sandwich immunoassay; assay type: functional, cell-based
In short: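 HepG2 cells treated at 2 μM for 24 h; protein extracts prepared per the kit protocol. Relative levels of 35 apoptosis-related proteins measured with a human apoptosis antibody array.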

[8] = test system: L02; experiment: Induction of apoptosis in human LO2 cells assessed as late apoptotic cells at 50 uM after 72 hrs by Annexin V-FITC/7-AAD or propidium iodide staining-based flow cytometric analysis (reference value: 0.11%); assay type: cell-based; details: l02, 72 h
[9] = test system: HepG2; experiment: Induction of apoptosis in human HepG2 cells assessed as viable cells at 0.6 uM after 72 hrs by Annexin V-APC/7-AAD or propidium iodide staining-based flow cytometric analysis (reference value: 90.08%); assay type: functional; details: HepG2, 72 h, read-out: Activity
[10] = test system: HepG2; experiment: Induction of apoptosis in human HepG2 cells assessed as chromatin condensation at 0.3 to 0.6 uM after 48 hrs by Hoechst 33258 staining-based fluorescent microscopic analysis; assay type: functional, cell-based
In short: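 HepG2 cells grown on coverslips were treated for 48 h at 0.3, 0.6 or 1.2 μM, then fixed in 4% paraformaldehyde for 10 min. After PBS washes, cells were stained with Hoechst 33258 for 5 min and washed again. Nuclear morphology was examined by fluorescence imaging at 350 nm excitation and 460 nm emission.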

[11] = test system: HepG2; experiment: Cell cycle arrest in human HepG2 cells assessed as accumulation at G1 phase at 0.6 uM after 72 hrs by propidium iodide staining-based flow cytometric analysis (reference value: 34%); assay type: functional; in short: as §1
[12] = test system: HepG2; experiment: Induction of apoptosis in human HepG2 cells assessed as necrotic cells at 0.3 uM after 72 hrs by Annexin V-APC/7-AAD or propidium iodide staining-based flow cytometric analysis (reference value: 1.87%); assay type: functional
[13] = test system: HepG2; experiment: Induction of apoptosis in human HepG2 cells assessed as late apoptotic cells at 0.6 uM after 72 hrs by Annexin V-APC/7-AAD or propidium iodide staining-based flow cytometric analysis (reference value: 4.14%); assay type: functional
[14] = test system: PC-3; experiment: Cell cycle arrest in human PC3 cells assessed as accumulation at S phase at 0.31 uM after 72 hrs by propidium iodide staining-based flow cytometric analysis (reference value: 36.46%); assay type: functional; in short: as §1
[15] = test system: PC-3; experiment: Induction of apoptosis in human PC3 cells assessed as early apoptotic cells at 0.16 uM after 72 hrs by Annexin V-APC/7-AAD or propidium iodide staining-based flow cytometric analysis (reference value: 4.09%); assay type: functional
[16] = test system: PC-3; experiment: Induction of apoptosis in human PC3 cells assessed as late apoptotic cells at 0.31 uM after 72 hrs by Annexin V-APC/7-AAD or propidium iodide staining-based flow cytometric analysis (reference value: 4.74%); assay type: functional
[17] = test system: PC-3; experiment: Cell cycle arrest in human PC3 cells assessed as accumulation at G1 phase at 0.31 uM after 72 hrs by propidium iodide staining-based flow cytometric analysis (reference value: 53.36%); assay type: functional; in short: as §1
[18] = test system: PC-3; experiment: Induction of apoptosis in human PC3 cells assessed as nuclear fragmentation at 0.16 to 1.25 uM after 48 hrs by Hoechst 33258 staining-based fluorescent microscopic analysis; assay type: functional, cell-based
In short: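 PC-3 cells grown on sterile cover slips were exposed to 0, 0.16, 0.31 or 1.25 μM, or vehicle, for 48 h. Then fixed with 4% paraformaldehyde for 10 min, washed twice in PBS, stained with Hoechst 33258 for 5 min and washed again. Nuclei imaged at 350 nm excitation and 460 nm emission.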

[19] = test system: PC-3; experiment: Induction of apoptosis in human PC3 cells after 72 hrs by Annexin V-APC/7-AAD or propidium iodide staining-based flow cytometric analysis; assay type: functional, cell-based
[20] = test system: PC-3; experiment: Cell cycle arrest in human PC3 cells assessed as accumulation at S phase at 0.16 uM after 72 hrs by propidium iodide staining-based flow cytometric analysis (reference value: 36.46%); assay type: functional; in short: as §1

O=C(NCCCOc1no[n+]([O-])c1S(=O)(=O)c1ccccc1)[C@H]1O[C@@H](Oc2cc3oc(-c4ccc(OCc5ccccc5)cc4)cc(=O)c3c(O)c2OCc2ccccc2)[C@H](O)[C@@H](O)[C@@H]1O
viability at 72 h, 1.2 µM [1]: 81.5% | Activity [2]: 14.2% | Activity [3]: 3.04% | Activity [4]: Active | Activity [5]: 50.45% | viability at 0.3 µM [6]: 79.6% | Activity [7]: Active | Activity [8]: 9.83% | viability at 0.6 µM [9]: 64.6% | Activity [10]: Active | Activity [11]: 32.02% | Activity [12]: 3.85% | Activity [13]: 19.97%

COc1ccc(-c2cc(=O)c3c(O)c(OC)c(O[C@@H]4O[C@H](C(=O)NCCOc5no[n+]([O-])c5S(=O)(=O)c5ccccc5)[C@@H](O)[C@H](O)[C@H]4O)cc3o2)cc1
Activity [14]: 43.3% | Activity [15]: 3.71% | Activity [16]: 22.46% | Activity [17]: 43.22% | Activity [18]: Active | Activity [19]: Dose-dependent effect | Activity [20]: 38.34%
